Four molecules from BindingDB's records for doi:10.1016/j.bmc.2010.03.038 (Northwestern University, 2010) can be followed below.

Assay [1] has as its target Voltage-dependent L-type calcium channel subunit alpha-1D (Rattus norvegicus, UniProt P27732). Put plainly: Antagonist activity at rat Cav1.3 expressed in HEK293 cells assessed as inhibition of voltage pulse-induced calcium current by FLIPR calcium 4 assay. In outline:
(§1)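 HEK293 lines stably expressing Cavβ3 and Cavα2δ-1 plus Cav1.2 α1C (rabbit) or Cav1.3 α1D (rat) were selected with zeocin/hygromycin. Calcium signals were read by FLIPR with Calcium 4 dye. IC50 came from 11-point dose-response curves. Signal percentage error (SD/mean) was 6.4% for Cav1.2 and 4.1% for Cav1.3 cells.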

Assay [2] has as its target Voltage-dependent L-type calcium channel subunit alpha-1C (Oryctolagus cuniculus, UniProt P15381). The experiment in a line: Antagonist activity at rabbit Cav1.2 expressed in HEK293 cells assessed as inhibition of voltage pulse-induced calcium current by FLIPR calcium 4 assay. The method, boiled down:
as §1

Sequence of Voltage-dependent L-type calcium channel subunit alpha-1D (P27732 whole entry): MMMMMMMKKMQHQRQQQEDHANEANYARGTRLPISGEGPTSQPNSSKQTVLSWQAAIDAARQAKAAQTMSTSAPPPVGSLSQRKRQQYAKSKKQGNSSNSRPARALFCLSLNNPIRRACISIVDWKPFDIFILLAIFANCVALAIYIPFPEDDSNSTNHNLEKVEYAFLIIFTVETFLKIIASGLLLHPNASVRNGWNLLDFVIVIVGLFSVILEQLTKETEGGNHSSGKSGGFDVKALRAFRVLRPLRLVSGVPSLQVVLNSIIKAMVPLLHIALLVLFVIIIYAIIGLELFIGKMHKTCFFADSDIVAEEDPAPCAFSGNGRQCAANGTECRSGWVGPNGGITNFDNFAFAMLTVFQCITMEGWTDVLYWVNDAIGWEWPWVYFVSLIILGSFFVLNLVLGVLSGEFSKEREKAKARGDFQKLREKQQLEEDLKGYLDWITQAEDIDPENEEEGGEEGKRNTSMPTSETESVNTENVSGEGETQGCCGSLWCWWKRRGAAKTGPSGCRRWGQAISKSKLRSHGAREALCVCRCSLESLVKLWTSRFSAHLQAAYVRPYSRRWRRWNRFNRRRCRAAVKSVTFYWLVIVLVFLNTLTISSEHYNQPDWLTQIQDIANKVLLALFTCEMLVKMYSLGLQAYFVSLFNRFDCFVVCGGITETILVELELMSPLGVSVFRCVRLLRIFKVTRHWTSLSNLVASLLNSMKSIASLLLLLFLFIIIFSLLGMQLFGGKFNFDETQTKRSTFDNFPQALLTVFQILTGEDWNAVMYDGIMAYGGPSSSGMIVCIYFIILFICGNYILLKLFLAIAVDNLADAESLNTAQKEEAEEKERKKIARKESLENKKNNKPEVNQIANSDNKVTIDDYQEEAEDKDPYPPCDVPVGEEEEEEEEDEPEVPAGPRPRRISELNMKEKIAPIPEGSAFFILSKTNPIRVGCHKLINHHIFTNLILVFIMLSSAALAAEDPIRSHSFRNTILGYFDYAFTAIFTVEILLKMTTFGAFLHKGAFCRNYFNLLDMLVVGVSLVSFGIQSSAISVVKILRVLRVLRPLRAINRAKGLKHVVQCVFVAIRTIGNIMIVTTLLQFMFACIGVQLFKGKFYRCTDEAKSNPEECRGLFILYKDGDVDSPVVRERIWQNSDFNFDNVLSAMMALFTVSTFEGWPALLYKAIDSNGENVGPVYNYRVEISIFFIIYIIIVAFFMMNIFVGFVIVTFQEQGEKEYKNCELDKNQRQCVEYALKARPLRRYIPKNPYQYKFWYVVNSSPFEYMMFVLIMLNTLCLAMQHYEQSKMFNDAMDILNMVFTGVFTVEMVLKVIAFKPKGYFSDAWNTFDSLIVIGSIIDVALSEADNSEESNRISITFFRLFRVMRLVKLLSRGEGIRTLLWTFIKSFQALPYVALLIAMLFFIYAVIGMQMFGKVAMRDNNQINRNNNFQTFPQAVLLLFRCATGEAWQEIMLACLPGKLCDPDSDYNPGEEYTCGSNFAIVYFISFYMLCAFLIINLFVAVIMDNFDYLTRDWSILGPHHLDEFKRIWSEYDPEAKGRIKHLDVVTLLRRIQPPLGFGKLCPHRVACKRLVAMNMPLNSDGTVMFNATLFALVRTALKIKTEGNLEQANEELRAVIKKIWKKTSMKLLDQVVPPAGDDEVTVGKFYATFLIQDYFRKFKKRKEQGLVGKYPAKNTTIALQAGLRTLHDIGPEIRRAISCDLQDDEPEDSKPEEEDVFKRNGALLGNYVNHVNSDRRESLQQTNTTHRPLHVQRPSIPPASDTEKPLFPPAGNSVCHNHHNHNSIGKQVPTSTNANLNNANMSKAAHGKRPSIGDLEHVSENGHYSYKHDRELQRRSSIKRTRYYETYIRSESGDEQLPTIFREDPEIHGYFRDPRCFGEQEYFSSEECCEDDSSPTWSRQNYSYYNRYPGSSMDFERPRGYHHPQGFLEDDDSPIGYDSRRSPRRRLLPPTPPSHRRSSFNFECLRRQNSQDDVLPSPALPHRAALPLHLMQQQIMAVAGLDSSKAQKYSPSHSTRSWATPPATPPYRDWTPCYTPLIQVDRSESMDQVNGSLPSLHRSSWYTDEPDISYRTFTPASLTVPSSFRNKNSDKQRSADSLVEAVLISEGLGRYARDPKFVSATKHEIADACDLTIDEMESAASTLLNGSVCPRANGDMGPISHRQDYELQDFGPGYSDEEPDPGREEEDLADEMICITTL
Sequence of Voltage-dependent L-type calcium channel subunit alpha-1C (P15381 whole entry): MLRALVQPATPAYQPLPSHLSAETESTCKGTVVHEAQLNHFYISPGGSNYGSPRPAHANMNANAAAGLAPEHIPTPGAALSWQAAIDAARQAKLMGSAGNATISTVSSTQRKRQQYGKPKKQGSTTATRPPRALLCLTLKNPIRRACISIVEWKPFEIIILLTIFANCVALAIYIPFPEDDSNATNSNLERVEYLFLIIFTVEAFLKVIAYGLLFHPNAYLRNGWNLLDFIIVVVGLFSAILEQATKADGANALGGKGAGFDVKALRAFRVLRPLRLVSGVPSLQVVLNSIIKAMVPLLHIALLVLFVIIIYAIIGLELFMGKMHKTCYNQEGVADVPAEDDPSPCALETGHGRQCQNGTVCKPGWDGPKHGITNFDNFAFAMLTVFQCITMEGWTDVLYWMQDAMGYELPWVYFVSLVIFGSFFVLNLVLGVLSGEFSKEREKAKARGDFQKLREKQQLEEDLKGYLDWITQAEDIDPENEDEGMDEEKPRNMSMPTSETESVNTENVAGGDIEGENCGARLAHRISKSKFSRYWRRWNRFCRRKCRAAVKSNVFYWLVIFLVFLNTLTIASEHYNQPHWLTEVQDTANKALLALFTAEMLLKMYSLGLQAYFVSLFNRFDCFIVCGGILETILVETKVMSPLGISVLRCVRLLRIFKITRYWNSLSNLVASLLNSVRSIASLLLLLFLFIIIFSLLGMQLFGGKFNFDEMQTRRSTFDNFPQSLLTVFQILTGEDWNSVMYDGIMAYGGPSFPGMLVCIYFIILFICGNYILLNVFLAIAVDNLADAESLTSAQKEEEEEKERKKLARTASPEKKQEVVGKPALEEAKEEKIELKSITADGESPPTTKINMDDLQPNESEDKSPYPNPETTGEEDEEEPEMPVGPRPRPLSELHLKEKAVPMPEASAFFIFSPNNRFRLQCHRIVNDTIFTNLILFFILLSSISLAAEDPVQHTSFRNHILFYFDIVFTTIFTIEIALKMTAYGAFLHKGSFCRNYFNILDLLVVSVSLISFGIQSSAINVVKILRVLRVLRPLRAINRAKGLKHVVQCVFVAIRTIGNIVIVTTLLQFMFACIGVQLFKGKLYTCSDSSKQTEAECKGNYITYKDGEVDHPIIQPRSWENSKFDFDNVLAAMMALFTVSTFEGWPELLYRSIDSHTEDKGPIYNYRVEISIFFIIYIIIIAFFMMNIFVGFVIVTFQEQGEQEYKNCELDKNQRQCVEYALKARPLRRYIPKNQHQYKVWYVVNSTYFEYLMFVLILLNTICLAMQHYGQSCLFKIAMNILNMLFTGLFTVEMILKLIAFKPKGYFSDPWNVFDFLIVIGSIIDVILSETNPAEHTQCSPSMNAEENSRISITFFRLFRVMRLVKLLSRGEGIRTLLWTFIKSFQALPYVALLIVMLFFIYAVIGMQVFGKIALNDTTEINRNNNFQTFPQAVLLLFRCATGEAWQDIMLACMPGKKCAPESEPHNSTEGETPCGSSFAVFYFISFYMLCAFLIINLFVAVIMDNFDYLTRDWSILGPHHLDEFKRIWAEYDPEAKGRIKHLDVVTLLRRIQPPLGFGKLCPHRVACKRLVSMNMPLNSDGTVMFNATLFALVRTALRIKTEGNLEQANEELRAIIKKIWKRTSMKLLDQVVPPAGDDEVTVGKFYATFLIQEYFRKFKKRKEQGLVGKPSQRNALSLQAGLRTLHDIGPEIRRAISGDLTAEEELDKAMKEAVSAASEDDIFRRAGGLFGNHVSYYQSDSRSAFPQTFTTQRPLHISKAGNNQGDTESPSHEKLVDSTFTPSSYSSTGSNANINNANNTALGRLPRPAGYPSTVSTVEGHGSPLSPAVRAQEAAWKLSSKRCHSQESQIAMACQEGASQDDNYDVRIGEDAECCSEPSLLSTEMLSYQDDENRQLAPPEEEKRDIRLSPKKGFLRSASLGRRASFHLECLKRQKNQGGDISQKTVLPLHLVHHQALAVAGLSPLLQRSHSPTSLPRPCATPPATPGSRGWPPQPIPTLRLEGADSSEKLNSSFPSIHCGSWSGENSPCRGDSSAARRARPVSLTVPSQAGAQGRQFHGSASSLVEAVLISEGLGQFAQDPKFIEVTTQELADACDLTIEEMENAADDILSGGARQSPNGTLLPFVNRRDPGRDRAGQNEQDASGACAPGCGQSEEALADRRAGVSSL

On to `C=CCOC(=O)C1=C(C)N=C(C)C(C(=O)OCC)C1c1cccc([N+](=O)[O-])c1` (stereo not drawn) [3-allyl 5-ethyl 2,6-dimethyl-4-(3-nitrophenyl)-1,4-dihydropyridine-3,5-dicarboxylate], for which the IC50 (as a rule, the midpoint of a concentration-inhibition curve) in assay [1] was found to be 15 nM; in assay [2], 25 nM.
The corresponding values for `COC(=O)C1C(C)=NC(C)=C(C(=O)OCc2ccccc2)C1c1cccc([N+](=O)[O-])c1` (stereo not drawn) [3-benzyl 5-methyl 2,6-dimethyl-4-(3-nitrophenyl)-1,4-dihydropyridine-3,5-dicarboxylate] are 15 nM and 25 nM.
As to `COC(=O)C1C(C)=NC(C)=C(C(=O)OC2C=CCCC2)C1c1cccc([N+](=O)[O-])c1` (stereo not drawn) [3-cyclohex-2-enyl 5-methyl 2,6-dimethyl-4-(3-nitrophenyl)-1,4-dihydropyridine-3,5-dicarboxylate], the IC50 in assay [1] and in assay [2] was 10 nM each time.
As to `C=C(C)C(=O)OCCOC(=O)C1=C(C)N=C(C)C(C(=O)OCC)C1c1cccc([N+](=O)[O-])c1` (stereo not drawn) [3-ethyl 5-(2-(methacryloyloxy)ethyl)2,6-dimethyl-4-(3-nitrophenyl)-1,4-dihydropyridine-3,5-dicarboxylate], the IC50 in assay [1] and in assay [2] was 10 nM throughout.
